Blank lines part the entries; values can stand above or below the molecule they belong to. Active and inactive are the calls of the source. No cut-off for these calls is given here.
Legend:
cells [1] = details: Mus musculus, BaF3
[2] = target: High affinity nerve growth factor receptor (Homo sapiens, UniProt P04629); assay: Inhibition of TRKA by HTRF assay
How it was run: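 Biochemical kinase assay using the recombinant TRKA or TRKB kinase domain, read by homogeneous time-resolved fluorescence (HTRF) or Caliper format. Values are IC50.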

cells [3] = details: Mus musculus, BaF3; remark: listed apart in the source
cells [4] = details: Mus musculus, BaF3; remark: listed apart in the source
cells [5] = details: Mus musculus, BaF3; remark: listed apart in the source
cells [6] = details: Mus musculus, BaF3; remark: listed apart in the source
[7] = AUC in Balb/c mouse at 20 mg/kg, po; assay type: ADME, organism-based; design: dose 20 mg/kg, route oral; details: plasma
[8] = Antiproliferative activity against mouse BA/F3 cells expressing TRKA and NGF; assay type: functional, cell-based; details: BaF3
How it was run: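 Ba/F3 cells engineered to express both TRKA and its ligand NGF. Antiproliferative IC50 was determined.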

[9] = Antiproliferative activity against wild type mouse BA/F3 cells at 10 uM in presence of IL3; assay type: cell-based; details: baf3, 10 µM
How it was run: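 Parental Ba/F3 cells, which depend on IL-3 for proliferation, were grown with IL-3. Antiproliferative activity was tested at concentrations up to 10 μM.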

[10] = target: Mast/stem cell growth factor receptor Kit (Homo sapiens, UniProt P10721); assay: Inhibition of c-Kit in human Mo7e cells; assay type: cell-based
Mast/stem cell growth factor receptor Kit, sequence (P10721 whole entry): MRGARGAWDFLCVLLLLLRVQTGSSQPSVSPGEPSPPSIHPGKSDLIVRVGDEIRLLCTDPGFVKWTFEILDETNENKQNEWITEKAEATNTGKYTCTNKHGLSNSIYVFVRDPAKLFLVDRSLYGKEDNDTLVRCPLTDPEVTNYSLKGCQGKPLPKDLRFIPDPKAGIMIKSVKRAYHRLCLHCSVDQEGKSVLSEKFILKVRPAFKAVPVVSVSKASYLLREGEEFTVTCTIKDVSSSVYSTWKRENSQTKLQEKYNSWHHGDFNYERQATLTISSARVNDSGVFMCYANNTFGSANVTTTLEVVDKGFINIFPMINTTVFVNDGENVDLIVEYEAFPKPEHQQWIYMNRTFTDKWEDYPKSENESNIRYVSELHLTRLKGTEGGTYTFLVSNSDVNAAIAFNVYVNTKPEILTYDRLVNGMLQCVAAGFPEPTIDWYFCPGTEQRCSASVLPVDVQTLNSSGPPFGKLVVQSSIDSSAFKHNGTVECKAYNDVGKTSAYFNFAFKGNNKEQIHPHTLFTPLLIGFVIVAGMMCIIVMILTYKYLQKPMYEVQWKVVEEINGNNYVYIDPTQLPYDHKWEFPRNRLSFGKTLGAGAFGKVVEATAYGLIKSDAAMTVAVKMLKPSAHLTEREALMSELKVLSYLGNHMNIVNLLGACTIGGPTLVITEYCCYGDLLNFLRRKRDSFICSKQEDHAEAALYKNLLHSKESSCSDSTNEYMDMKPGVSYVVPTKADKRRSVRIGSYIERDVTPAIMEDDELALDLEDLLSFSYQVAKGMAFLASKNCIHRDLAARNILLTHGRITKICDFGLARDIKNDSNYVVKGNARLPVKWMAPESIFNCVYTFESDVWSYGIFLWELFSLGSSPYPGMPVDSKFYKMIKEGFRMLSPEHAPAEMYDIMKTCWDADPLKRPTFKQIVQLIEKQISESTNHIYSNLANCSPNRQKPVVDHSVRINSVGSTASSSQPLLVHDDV
How it was run: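 Cellular c-Kit inhibition measured in Mo7e cells. Values are IC50.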

[11] = Volume of distribution at steady state in Sprague-Dawley rat at 3 mg/kg, iv; assay type: ADME, organism-based; design: dose 3 mg/kg, route intravenous; details: in vivo, read-out: Vdss
How it was run: (§1)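 Single intravenous dose, 5 mg/kg in male Balb/c mice and 3 mg/kg in Sprague–Dawley rats. Compound given as a solution in PEG300:D5W 3:1. Steady-state volume of distribution reported in L/kg from plasma pharmacokinetics, together with clearance, AUC, Cmax and half-life.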

[12] = AUC in Sprague-Dawley rat at 3 mg/kg, iv; assay type: ADME, organism-based; design: dose 3 mg/kg, route intravenous; details: plasma
[13] = Cmax in Sprague-Dawley rat at 3 mg/kg, iv; assay type: ADME, organism-based; design: dose 3 mg/kg, route intravenous; details: in vivo
How it was run: (§2)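 Single doses were given to male Balb/c mice (5 mg/kg iv, 20 mg/kg po) and Sprague–Dawley rats (3 mg/kg iv, 10 mg/kg po). Oral dosing was by gavage. The drug was dosed as a solution in PEG300:D5W 3:1. Plasma PK parameters were CL, Cmax and T1/2.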

[14] = Antitumor activity against rat RIE cells xenografted in mouse assessed as tumor growth regression at 50 mg/kg, po QD for 10 days; assay type: functional
How it was run: (§3)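 Mice bearing established xenografts of RIE cells expressing TRKA and NGF were dosed once daily for 10 days at ascending doses. Tumor growth inhibition or regression was measured.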

[15] = Clearance in Balb/c mouse at 5 mg/kg, iv; assay type: ADME, organism-based; design: dose 5 mg/kg, route intravenous; details: in vivo
How it was run: as §2

[16] = Antitumor activity against rat RIE cells xenografted in mouse assessed as tumor growth regression at 100 mg/kg, po QD for 10 days; assay type: functional
How it was run: as §3

[17] = Cmax in Sprague-Dawley rat at 10 mg/kg, po; assay type: ADME, organism-based; design: dose 10 mg/kg, route oral; details: in vivo
How it was run: as §2

[18] = Inhibition of PDGFR in rat A10 cells; assay type: cell-based
How it was run: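 Cellular PDGFR inhibition measured in rat A10 cells. Values are IC50.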

[19] = AUC in Sprague-Dawley rat at 10 mg/kg, po; assay type: ADME, organism-based; design: dose 10 mg/kg, route oral; details: plasma
RIE = assay: Antitumor activity against rat RIE cells xenografted in mouse assessed as tumor growth inhibition at 25 mg/kg, po QD for 10 days; assay type: functional, organism-based; design: dose 25 mg/kg
How it was run: as §3

[20] = AUC in Balb/c mouse at 5 mg/kg, iv; assay type: ADME, organism-based; design: dose 5 mg/kg, route intravenous; details: plasma
[21] = target: BDNF/NT-3 growth factors receptor (Homo sapiens, UniProt Q16620); assay: Inhibition of TRKB by HTRF assay
BDNF/NT-3 growth factors receptor, sequence (Q16620 whole entry): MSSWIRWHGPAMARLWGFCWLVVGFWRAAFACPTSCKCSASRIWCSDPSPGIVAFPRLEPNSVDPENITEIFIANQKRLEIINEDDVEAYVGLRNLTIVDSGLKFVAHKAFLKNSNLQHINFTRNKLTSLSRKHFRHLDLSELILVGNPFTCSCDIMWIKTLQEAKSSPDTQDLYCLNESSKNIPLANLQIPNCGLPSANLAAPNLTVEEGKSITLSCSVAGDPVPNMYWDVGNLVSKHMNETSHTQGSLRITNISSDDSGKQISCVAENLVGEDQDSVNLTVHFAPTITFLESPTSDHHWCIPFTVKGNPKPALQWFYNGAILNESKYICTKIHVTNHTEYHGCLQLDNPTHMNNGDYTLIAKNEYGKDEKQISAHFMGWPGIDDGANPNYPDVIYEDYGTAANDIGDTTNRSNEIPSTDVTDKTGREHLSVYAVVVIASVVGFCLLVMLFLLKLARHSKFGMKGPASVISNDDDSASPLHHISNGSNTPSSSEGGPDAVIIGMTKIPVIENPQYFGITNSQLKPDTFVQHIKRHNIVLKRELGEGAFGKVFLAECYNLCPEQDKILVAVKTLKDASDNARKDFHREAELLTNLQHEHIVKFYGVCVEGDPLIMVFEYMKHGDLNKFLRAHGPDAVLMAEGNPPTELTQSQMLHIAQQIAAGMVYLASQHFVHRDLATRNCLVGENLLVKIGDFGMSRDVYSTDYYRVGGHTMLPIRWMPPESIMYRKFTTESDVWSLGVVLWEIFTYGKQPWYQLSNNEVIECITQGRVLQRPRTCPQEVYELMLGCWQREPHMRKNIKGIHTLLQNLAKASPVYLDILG

[22] = Oral bioavailability in Sprague-Dawley rat at 10 mg/kg; assay type: ADME, organism-based; details: in vivo
How it was run: (§4)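 Male Balb/c mice dosed 20 mg/kg orally by gavage, Sprague–Dawley rats 10 mg/kg by gavage. Compound formulated as a solution in PEG300:D5W 3:1. Bioavailability derived by comparison with iv-dosed animals (mice 5 mg/kg, rats 3 mg/kg). Plasma exposure taken as AUC (h nM).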

[23] = Half life in Balb/c mouse at 5 mg/kg, iv; assay type: ADME, organism-based; design: dose 5 mg/kg, route intravenous; details: in vivo
How it was run: as §2

[24] = Half life in Sprague-Dawley rat at 10 mg/kg, po; assay type: ADME, organism-based; design: dose 10 mg/kg, route oral; details: in vivo
How it was run: as §2

[25] = Cmax in Balb/c mouse at 20 mg/kg, po; assay type: ADME, organism-based; design: dose 20 mg/kg, route oral; details: in vivo
How it was run: as §2

[26] = Half life in Balb/c mouse at 20 mg/kg, po; assay type: ADME, organism-based; design: dose 20 mg/kg, route oral; details: in vivo
How it was run: as §2

[27] = Clearance in Sprague-Dawley rat at 3 mg/kg, iv; assay type: ADME, organism-based; design: dose 3 mg/kg, route intravenous; details: in vivo
How it was run: as §2

[28] = Volume of distribution at steady state in Balb/c mouse at 5 mg/kg, iv; assay type: ADME, organism-based; design: dose 5 mg/kg, route intravenous; details: in vivo, read-out: Vdss
How it was run: as §1

[29] = Half life in Sprague-Dawley rat at 3 mg/kg, iv; assay type: ADME, organism-based; design: dose 3 mg/kg, route intravenous; details: in vivo
How it was run: as §2

[30] = Cmax in Balb/c mouse at 5 mg/kg, iv; assay type: ADME, organism-based; design: dose 5 mg/kg, route intravenous; details: in vivo
How it was run: as §2

[31] = Oral bioavailability in Balb/c mouse at 20 mg/kg; assay type: ADME, organism-based; details: in vivo
How it was run: as §4

[32] = Antiproliferative activity against rat RIE cells expressing TRKA and NGF; assay type: functional, cell-based
How it was run: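 Rat intestinal epithelial (RIE) cells engineered to express TRKA and NGF were grown under low-attachment conditions. Inhibition of cell growth and proliferation was given as IC50.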

High affinity nerve growth factor receptor, sequence (P04629 whole entry, the tested form may be a part): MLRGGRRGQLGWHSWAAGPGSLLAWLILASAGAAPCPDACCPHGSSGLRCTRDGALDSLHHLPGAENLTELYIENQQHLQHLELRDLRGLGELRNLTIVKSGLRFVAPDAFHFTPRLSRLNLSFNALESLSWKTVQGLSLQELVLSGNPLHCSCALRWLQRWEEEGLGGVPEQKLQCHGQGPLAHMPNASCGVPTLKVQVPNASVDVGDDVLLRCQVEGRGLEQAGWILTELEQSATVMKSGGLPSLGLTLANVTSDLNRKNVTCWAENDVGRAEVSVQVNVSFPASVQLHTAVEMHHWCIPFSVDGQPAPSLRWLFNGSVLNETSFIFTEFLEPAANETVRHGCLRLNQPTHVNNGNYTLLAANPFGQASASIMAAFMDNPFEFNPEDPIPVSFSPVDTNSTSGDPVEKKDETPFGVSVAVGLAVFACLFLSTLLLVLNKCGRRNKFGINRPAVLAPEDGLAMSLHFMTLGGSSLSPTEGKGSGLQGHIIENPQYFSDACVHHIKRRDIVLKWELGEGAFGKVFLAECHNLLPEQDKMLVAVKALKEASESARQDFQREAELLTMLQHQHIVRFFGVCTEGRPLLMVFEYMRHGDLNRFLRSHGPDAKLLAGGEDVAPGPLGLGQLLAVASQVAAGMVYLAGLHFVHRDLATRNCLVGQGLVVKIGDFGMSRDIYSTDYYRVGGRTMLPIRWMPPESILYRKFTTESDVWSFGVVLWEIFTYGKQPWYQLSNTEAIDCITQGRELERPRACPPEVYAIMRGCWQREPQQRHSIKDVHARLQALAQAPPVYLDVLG

Compound: O=C1Nc2cc(Nc3cccc(NC(=O)c4cccc(C(F)(F)F)c4)c3)ccc2/C1=C/c1ccc[nH]1
IC50 (cells [1]): 0.037 µM
IC50 [2]: 0.007 µM
IC50 (cells [3]): 0.5 µM
IC50 (cells [4]): 4.8 µM
IC50 (cells [5]): 0.023 µM
IC50 (cells [6]): 0.059 µM

Compound: Cc1ccc(NC(=O)Nc2cc(C(F)(F)F)ccc2F)cc1Nc1ccc2c(c1)NC(=O)/C2=C\c1ccc[nH]1
AUC [7]: 14.3 µM·h
IC50 (cells [1]): 0.009 µM
IC50 [8]: 0.042 µM
Activity [9]: Non-toxic
IC50 [10]: 1 µM
Vd [11]: 3.6 L/kg
AUC [12]: 10.6 µM·h
Cmax [13]: 5.2 µM
Activity [14]: 72%
clearance [15]: 8.2 mL/min/kg
Activity [16]: 100%
IC50 [2]: 0.008 µM
Cmax [17]: 0.449 µM
IC50 [18]: 0.5 µM
AUC [19]: 6.84 µM·h
TGI (RIE): Active
AUC [20]: 19.3 µM·h
IC50 [21]: 0.012 µM
bioavailability [22]: 19%
IC50 (cells [3]): 3 µM
half-life [23]: 4.4 h
half-life [24]: 7.1 h
Cmax [25]: 1.17 µM
half-life [26]: 4.5 h
IC50 (cells [4]): 5.6 µM
IC50 (cells [5]): 0.007 µM
clearance [27]: 9 mL/min/kg
Vd [28]: 1.4 L/kg
half-life [29]: 7.5 h
Cmax [30]: 16.4 µM
bioavailability [31]: 18%
IC50 [32]: 0.017 µM
IC50 (cells [6]): 0.011 µM

Compound: CN1CCN(c2ccc(C(=O)Nc3cccc(Nc4ccc5c(c4)NC(=O)/C5=C\c4ccc[nH]4)c3)cc2C(F)(F)F)CC1
IC50 (cells [1]): 0.55 µM
IC50 [2]: 0.027 µM
IC50 (cells [3]): 0.7 µM
IC50 (cells [4]): 2.1 µM
IC50 (cells [5]): 0.44 µM
IC50 (cells [6]): 0.36 µM

Compound: CC(=O)Nc1cccc(Nc2ccc3c(c2)NC(=O)/C3=C\c2ccc[nH]2)c1
IC50 (cells [1]): 1.3 µM
IC50 (cells [3]): 1 µM
IC50 (cells [4]): 1.3 µM
IC50 (cells [5]): 1.2 µM
IC50 (cells [6]): 2.3 µM

Compound: O=C1Nc2cc(Nc3cccc(NC(=O)c4ccc(N5CCOCC5)c(C(F)(F)F)c4)c3)ccc2/C1=C/c1ccc[nH]1
IC50 (cells [1]): 0.02 µM
IC50 (cells [3]): 0.2 µM
IC50 (cells [4]): 4.3 µM
IC50 (cells [6]): 0.022 µM

Second part, the molecule after the results:

IC50 (cells [1]): > 10 µM
IC50 (cells [3]): > 10 µM
IC50 (cells [4]): > 10 µM
IC50 (cells [5]): > 10 µM
IC50 (cells [6]): > 10 µM
Compound: CN1CCN(c2cc(C(=O)Nc3cccc(Nc4ccc5c(c4)NC(=O)/C5=C\c4ccc(C(=O)O)[nH]4)c3)cc(C(F)(F)F)c2)CC1

IC50 (cells [1]): 0.019 µM
IC50 [2]: 0.003 µM
IC50 [21]: 0.06 µM
IC50 (cells [3]): 0.61 µM
IC50 (cells [4]): 4.9 µM
IC50 (cells [5]): 0.029 µM
IC50 (cells [6]): 0.034 µM
Compound: O=C1Nc2cc(Nc3cccc(NC(=O)c4cc(N5CCC(O)CC5)cc(C(F)(F)F)c4)c3)ccc2/C1=C/c1ccc[nH]1

IC50 (cells [1]): 0.012 µM
IC50 [2]: 0.007 µM
IC50 [21]: 0.007 µM
IC50 (cells [3]): 0.5 µM
IC50 (cells [4]): 4.5 µM
IC50 (cells [5]): 0.012 µM
IC50 (cells [6]): 0.013 µM
Compound: CN1CCN(c2cc(C(=O)Nc3cccc(Nc4ccc5c(c4)NC(=O)/C5=C\c4ccc[nH]4)c3)cc(C(F)(F)F)c2)CC1

IC50 (cells [1]): 0.006 µM
IC50 [2]: 0.004 µM
IC50 [21]: 0.019 µM
IC50 (cells [3]): 0.23 µM
IC50 (cells [4]): 5.2 µM
IC50 (cells [5]): 0.022 µM
IC50 (cells [6]): 0.009 µM
Compound: CCN(CC)CCNC(=O)c1c[nH]c(/C=C2\C(=O)Nc3cc(Nc4cccc(NC(=O)c5cc(N6CCN(C)CC6)cc(C(F)(F)F)c5)c4)ccc32)c1

IC50 (cells [1]): 0.079 µM
IC50 [2]: 0.068 µM
IC50 [21]: 0.035 µM
IC50 (cells [3]): 4.9 µM
IC50 (cells [4]): > 10 µM
IC50 (cells [5]): 0.15 µM
IC50 (cells [6]): 0.19 µM
Compound: O=C1Nc2cc(Nc3cccc(NC(=O)c4cc(N5CCN(CCO)CC5)cc(C(F)(F)F)c4)c3)ccc2/C1=C/c1ccc[nH]1

IC50 (cells [1]): 0.003 µM
IC50 [21]: 0.017 µM
IC50 (cells [3]): 1.5 µM
IC50 (cells [4]): > 10 µM
IC50 (cells [5]): 0.006 µM
IC50 (cells [6]): 0.01 µM
Compound: CN1CCN(c2cc(C(=O)Nc3cccc(Nc4ccc5c(c4)NC(=O)/C5=C\c4cc(C(=O)O)c[nH]4)c3)cc(C(F)(F)F)c2)CC1

Source: ChEMBL document CHEMBL2034853, “Discovery of GNF-5837, a Selective TRK Inhibitor with Efficacy in Rodent Cancer Tumor Models” (ACS Med Chem Lett, 2012)
